Test results: ChEMBL document CHEMBL2163238, “Design, synthesis, and biological evaluation of N-alkylated deoxynojirimycin (DNJ) derivatives for the treatment of dengue virus infection” (J Med Chem, 2012)
Values after ≈ are worked out from the molar mass of the structure shown.

Legend:
[1] = Cytotoxicity against MDBK cells assessed as cell viability by MTT assay; assay type: cell-based, Bos taurus; conditions: cattle
dengue virus type 2 = assay: Antiviral activity against 0.01 MOI DENV-2 NGC infected in BHK cells assessed as reduction in viral titer after 48 hrs; assay type: functional, organism-based
Procedure, shortened: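 BHK cells infected with DENV-2 New Guinea C at MOI 0.01 for 1 h. Inoculum removed, then compounds at 0.1–100 μM for 48 h at 37 °C. Supernatants titrated on Vero monolayers as 10-fold dilutions under 0.5% methylcellulose for 3–5 days. Foci detected by 4G2 immunostaining or crystal violet plaques. EC50 from dose–response curves, mean of 3 independent experiments.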

[2] = Selectivity index, ratio of CC50 for BHK cells to EC50 for DENV-2 NGC infected in BHK cells
Procedure, shortened: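 BHK cells infected with DENV-2 New Guinea C at MOI 0.01 for 1 h, then compounds at 0.1–100 μM for 48 h at 37 °C. Supernatant titrated on Vero cells under 0.5% methylcellulose, 3–5 days; foci by 4G2 immunostaining or crystal violet plaques. EC50 from yield curves; MTT CC50 in uninfected BHK; SI = CC50/EC50.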

[3] = Cytotoxicity against BHK cells assessed as cell viability by MTT assay; assay type: cell-based, Mesocricetus auratus; conditions: hamster
[4] = Antiviral activity against 1 MOI BVDV NADL infected in MDBK cells assessed as reduction in viral titer after 22 hrs; assay type: functional, cell-based, Bovine viral diarrhea virus 1-NADL; conditions: Bovine viral diarrhea virus isolates and strains, MDBK, 22 h
Procedure, shortened: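 MDBK cells (2×10^5) infected 24 h after seeding with BVDV NADL at MOI 1, with 1 h adsorption at 37 °C. Washed, then compounds at 0.1–100 μM. Media harvested 22 h post-infection and plaque-titrated on MDBK under 1% methylcellulose for 3 days. Plaques counted directly or after neutral red staining. EC50 from dose–response curves, mean of 3 independent experiments.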

[5] = Selectivity index, ratio of CC50 for MDBK cells to EC50 for BVDV NADL infected in MDBK cells
Procedure, shortened: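 MDBK cells infected with BVDV NADL at MOI 1, 1 h at 37 °C, washed, then compounds at 0.1–100 μM. Media harvested at 22 h, plaque-titrated on MDBK under 1% methylcellulose for 3 days, neutral red or direct count. EC50 from yield curves; MTT CC50 in uninfected MDBK; SI = CC50/EC50.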

CYP1A2 = biological target: T1, CYP1A2 (Homo sapiens, UniProt P05177); assay: Inhibition of human CYP1A2 at 10 uM; assay type: ADME
T1 sequence (P05177 whole entry): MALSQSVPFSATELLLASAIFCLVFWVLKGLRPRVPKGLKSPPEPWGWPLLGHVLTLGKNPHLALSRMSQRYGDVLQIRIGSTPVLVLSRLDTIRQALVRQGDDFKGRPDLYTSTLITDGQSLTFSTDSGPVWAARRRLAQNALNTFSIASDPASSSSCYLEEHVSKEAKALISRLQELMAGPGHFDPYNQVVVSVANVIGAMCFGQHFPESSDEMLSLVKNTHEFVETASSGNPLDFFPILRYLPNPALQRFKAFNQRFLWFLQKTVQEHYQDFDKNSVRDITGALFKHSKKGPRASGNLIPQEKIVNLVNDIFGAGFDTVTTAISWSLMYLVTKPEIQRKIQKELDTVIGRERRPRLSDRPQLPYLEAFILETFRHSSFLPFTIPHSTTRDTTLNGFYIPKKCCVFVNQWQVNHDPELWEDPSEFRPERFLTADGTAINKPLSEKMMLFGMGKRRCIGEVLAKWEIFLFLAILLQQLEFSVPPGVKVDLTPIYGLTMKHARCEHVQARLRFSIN
Procedure, shortened: (§1)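 Inhibition of CYP isoforms with compound at 10 μM, reported as % inhibition. CYP3A4 run with midazolam or testosterone as substrate.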

[6] = Plasma protein binding in mouse plasma; assay type: ADME, cell-free; conditions: read-out: PPB (converted)
Procedure, shortened: (§2)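 Binding of compound to human, rat or mouse plasma protein, reported as % bound.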

[7] = Metabolic stability in human liver microsomes at 60 mins; assay type: ADME, Microsome; conditions: read-out: Stability
CYP3A4 [8] = biological target: T2, CYP3A4 (Homo sapiens, UniProt P08684); assay: Inhibition of human CYP3A4 using midazolam as substrate at 10 uM; assay type: ADME; conditions: probe midazolam; procedure, shortened: as §1
T2 sequence (P08684 whole entry): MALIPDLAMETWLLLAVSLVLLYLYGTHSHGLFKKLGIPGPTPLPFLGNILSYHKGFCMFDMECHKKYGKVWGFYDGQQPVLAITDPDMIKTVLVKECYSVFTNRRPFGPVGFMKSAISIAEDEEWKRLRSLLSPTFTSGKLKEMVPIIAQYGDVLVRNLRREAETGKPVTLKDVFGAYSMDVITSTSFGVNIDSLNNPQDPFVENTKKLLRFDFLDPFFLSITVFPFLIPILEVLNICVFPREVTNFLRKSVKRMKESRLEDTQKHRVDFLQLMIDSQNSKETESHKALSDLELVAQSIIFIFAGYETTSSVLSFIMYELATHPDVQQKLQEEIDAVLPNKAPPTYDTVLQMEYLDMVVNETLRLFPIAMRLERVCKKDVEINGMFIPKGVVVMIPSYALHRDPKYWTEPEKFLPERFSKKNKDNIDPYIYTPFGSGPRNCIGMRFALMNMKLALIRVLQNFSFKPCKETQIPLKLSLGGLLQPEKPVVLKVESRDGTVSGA

CYP2C9 = CYP2C9 (Homo sapiens, UniProt P11712); assay: Inhibition of human CYP2C9 at 10 uM; assay type: ADME
Chain of CYP2C9 (P11712 whole entry, canonical isoform): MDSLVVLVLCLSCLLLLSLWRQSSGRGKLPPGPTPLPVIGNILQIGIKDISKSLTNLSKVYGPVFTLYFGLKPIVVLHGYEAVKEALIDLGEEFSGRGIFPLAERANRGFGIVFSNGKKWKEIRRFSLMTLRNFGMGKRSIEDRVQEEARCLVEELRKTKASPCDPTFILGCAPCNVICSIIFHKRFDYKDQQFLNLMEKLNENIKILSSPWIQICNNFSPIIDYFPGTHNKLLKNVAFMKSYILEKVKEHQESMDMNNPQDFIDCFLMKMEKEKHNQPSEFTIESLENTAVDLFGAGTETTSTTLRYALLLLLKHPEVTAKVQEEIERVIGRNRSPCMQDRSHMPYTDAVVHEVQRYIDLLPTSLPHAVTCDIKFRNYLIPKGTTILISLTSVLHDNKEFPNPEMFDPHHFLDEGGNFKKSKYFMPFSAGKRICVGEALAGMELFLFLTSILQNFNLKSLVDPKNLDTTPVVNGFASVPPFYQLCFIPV
Procedure, shortened: (§3)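 Inhibition of CYP isoforms by compounds tested at 10 μM, given as percent inhibition; contract in vitro ADME panel.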

CYP2D6 = CYP2D6 (Homo sapiens, UniProt P10635); assay: Inhibition of human CYP2D6 at 10 uM; assay type: ADME; procedure, shortened: as §3
Chain of CYP2D6 (P10635 whole entry): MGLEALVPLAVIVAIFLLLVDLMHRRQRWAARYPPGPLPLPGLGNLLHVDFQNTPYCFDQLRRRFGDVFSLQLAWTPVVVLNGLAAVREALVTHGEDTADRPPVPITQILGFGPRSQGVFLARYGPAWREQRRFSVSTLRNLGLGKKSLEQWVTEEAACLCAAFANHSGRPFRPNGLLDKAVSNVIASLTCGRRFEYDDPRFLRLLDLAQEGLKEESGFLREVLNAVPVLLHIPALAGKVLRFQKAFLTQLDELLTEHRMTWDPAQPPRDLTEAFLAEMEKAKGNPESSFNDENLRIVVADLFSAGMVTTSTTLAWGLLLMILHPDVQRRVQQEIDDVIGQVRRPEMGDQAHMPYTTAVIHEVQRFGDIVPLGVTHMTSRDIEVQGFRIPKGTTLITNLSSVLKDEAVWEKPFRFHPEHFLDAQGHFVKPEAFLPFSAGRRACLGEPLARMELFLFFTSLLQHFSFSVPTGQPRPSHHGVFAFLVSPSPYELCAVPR

[9] = Plasma protein binding in rat plasma; assay type: ADME, cell-free; conditions: read-out: PPB (converted); procedure, shortened: as §2
[10] = Metabolic stability in rat liver microsomes at 60 mins; assay type: ADME, Microsome; conditions: read-out: Stability
[11] = Aqueous solubility in PBS at pH 4; assay type: physicochemical; conditions: buffer
[12] = Plasma protein binding in human plasma; assay type: ADME, cell-free; conditions: read-out: PPB (converted); procedure, shortened: as §2
[13] = Metabolic stability in mouse liver microsomes at 60 mins; assay type: ADME, Microsome; conditions: read-out: Stability
[14] = Aqueous solubility in PBS at pH 7.4; assay type: physicochemical; conditions: buffer
CYP2C19 = CYP2C19 (Homo sapiens, UniProt P33261); assay: Inhibition of human CYP2C19 at 10 uM; assay type: ADME; procedure, shortened: as §1
Chain of CYP2C19 (P33261 whole entry): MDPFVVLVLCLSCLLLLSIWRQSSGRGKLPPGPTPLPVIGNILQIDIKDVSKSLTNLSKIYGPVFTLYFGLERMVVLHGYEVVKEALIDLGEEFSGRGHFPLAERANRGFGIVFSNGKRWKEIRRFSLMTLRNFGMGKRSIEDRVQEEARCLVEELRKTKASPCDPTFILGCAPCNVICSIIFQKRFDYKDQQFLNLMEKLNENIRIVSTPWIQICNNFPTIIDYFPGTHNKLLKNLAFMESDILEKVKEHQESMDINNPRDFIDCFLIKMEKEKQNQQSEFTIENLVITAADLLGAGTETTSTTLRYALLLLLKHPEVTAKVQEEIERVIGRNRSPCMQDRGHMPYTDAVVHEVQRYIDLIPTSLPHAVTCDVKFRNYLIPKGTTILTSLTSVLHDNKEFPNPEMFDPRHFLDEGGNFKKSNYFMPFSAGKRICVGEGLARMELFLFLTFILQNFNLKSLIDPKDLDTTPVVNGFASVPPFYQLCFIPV

Cytochrome P450 3A4 = Cytochrome P450 3A4 (Homo sapiens, UniProt P08684); assay: (§4) Inhibition of human CYP3A4 using testosterone as substrate at 10 uM; assay type: ADME; conditions: 10 µM; procedure, shortened: as §1
Chain of Cytochrome P450 3A4 (P08684 whole entry): as the sequence (P08684 whole entry) above

CYP3A4 [15] = biological target: T2, CYP3A4; assay: as §4; assay type: ADME; conditions: probe testosterone; procedure, shortened: as §1

For `CCCOc1ccccc1CCCN1C[C@H](O)[C@@H](O)[C@H](O)[C@H]1CO`, the CC50 [1] was > 500000 nM, the EC50 (dengue virus type 2) was 3200 nM and the “Ratio CC50/EC50” value [2] was >156. The CC50 [3] was > 500000 nM, the EC50 [4] was 800 nM and the “Ratio CC50/EC50” value [5] was >625.
With `OC[C@@H]1[C@@H](O)[C@H](O)[C@@H](O)CN1CCCCCCOc1c(F)c(F)c(F)c(F)c1F` the CC50 [1] was > 500000 nM, the EC50 (dengue virus type 2) was 1700 nM and the “Ratio CC50/EC50” value [2] was >294. For the same compound, the CC50 [3] was > 500000 nM, the EC50 [4] was 1000 nM and the “Ratio CC50/EC50” value [5] was >500.
In the case of `CCCC(CCC)OCCCCCCN1C[C@H](O)[C@@H](O)[C@H](O)[C@H]1CO`, the CC50 [1] is reported as > 500000 nM, the EC50 (dengue virus type 2) is reported as 300 nM and the inhibition at 10 µM (CYP1A2) is reported as 2%. It also gave a fraction unbound [6] of 0.17, a remaining at 1 h [7] of 73% and an inhibition at 10 µM (CYP3A4 [8]) of 2.5%. For the same compound, the inhibition at 10 µM (CYP2C9) was 43.5%, the inhibition at 10 µM (CYP2D6) was 9.1% and the fraction unbound [9] was 0.23. For the same compound, the remaining at 1 h [10] was 80%, the solubility [11] was 290 µM (≈ 105 µg/mL) and the fraction unbound [12] was 0.09. It also gave a remaining at 1 h [13] of 77%, a solubility [14] of 302 µM (≈ 109 µg/mL) and an inhibition at 10 µM (CYP2C19) of -1.1%. The CC50 [3] was 425000 nM, the EC50 [4] was 600 nM and the “inhibition (INH)” value (Cytochrome P450 3A4) was 4.2%.
In the case of `Cc1ccccc1OCCCCCCN1C[C@H](O)[C@@H](O)[C@H](O)[C@H]1CO`, the CC50 [1] is reported as > 500000 nM, the EC50 (dengue virus type 2) is reported as 500 nM and the “Ratio CC50/EC50” value [2] is reported as 900. The CC50 [3] was 450000 nM, the EC50 [4] was 400 nM and the “Ratio CC50/EC50” value [5] was >1250.
With `CCCOc1ccc(CCCN2C[C@H](O)[C@@H](O)[C@H](O)[C@H]2CO)cc1` the CC50 [1] was > 500000 nM, the EC50 (dengue virus type 2) was 500 nM and the “Ratio CC50/EC50” value [2] was >1000. For the same compound, the CC50 [3] was > 500000 nM, the EC50 [4] was 200 nM and the “Ratio CC50/EC50” value [5] was >2500.
With `OC[C@@H]1[C@@H](O)[C@H](O)[C@@H](O)CN1CCCCCCOc1ccc(F)cc1` the CC50 [1] was > 500000 nM, the EC50 (dengue virus type 2) was 1100 nM and the “Ratio CC50/EC50” value [2] was >455. The CC50 [3] was > 500000 nM, the EC50 [4] was 300 nM and the “Ratio CC50/EC50” value [5] was >1667.
In the case of `COc1ccccc1OCCCCCCN1C[C@H](O)[C@@H](O)[C@H](O)[C@H]1CO`, the CC50 [1] is reported as > 500000 nM, the EC50 (dengue virus type 2) is reported as 800 nM and the inhibition at 10 µM (CYP1A2) is reported as -1.6%. It also gave a fraction unbound [6] of 0.31, a remaining at 1 h [7] of 99% and an inhibition at 10 µM (CYP3A4 [8]) of 12.1%. For the same compound, the inhibition at 10 µM (CYP2C9) was 11.7%, the inhibition at 10 µM (CYP2D6) was 8.7% and the fraction unbound [9] was 0.3. The remaining at 1 h [10] was 98%, the solubility [11] was 286 µM (≈ 106 µg/mL) and the fraction unbound [12] was 0.35. It also gave a remaining at 1 h [13] of 92%, a solubility [14] of 293 µM (≈ 108 µg/mL) and an inhibition at 10 µM (CYP2C19) of -4.4%. The CC50 [3] was > 500000 nM, the EC50 [4] was 1000 nM and the inhibition at 10 µM (CYP3A4 [15]) was -2.4%.
With `COc1ccc(OCCCCCCN2C[C@H](O)[C@@H](O)[C@H](O)[C@H]2CO)cc1` the CC50 [1] was > 500000 nM, the EC50 (dengue virus type 2) was 4000 nM and the “Ratio CC50/EC50” value [2] was >125. The CC50 [3] was > 500000 nM, the EC50 [4] was 1000 nM and the “Ratio CC50/EC50” value [5] was >500.
With `Cc1cccc(OCCCCCCN2C[C@H](O)[C@@H](O)[C@H](O)[C@H]2CO)c1` the CC50 [1] was > 500000 nM, the EC50 (dengue virus type 2) was 600 nM and the inhibition at 10 µM (CYP1A2) was 21.4%. The fraction unbound [6] was 0.17, the remaining at 1 h [7] was 87% and the inhibition at 10 µM (CYP3A4 [8]) was 28.7%. The inhibition at 10 µM (CYP2C9) was 8.9%, the inhibition at 10 µM (CYP2D6) was 12.8% and the fraction unbound [9] was 0.21. The remaining at 1 h [10] was 81%, the solubility [11] was 279 µM (≈ 98.6 µg/mL) and the fraction unbound [12] was 0.2. The remaining at 1 h [13] was […], the solubility [14] was 286 µM (≈ 101 µg/mL) and the inhibition at 10 µM (CYP2C19) was 3.9%. The CC50 [3] was > 500000 nM, the EC50 [4] was 600 nM and the “inhibition (INH)” value (Cytochrome P450 3A4) was 2.3%.
For `OC[C@@H]1[C@@H](O)[C@H](O)[C@@H](O)CN1CC/C=C\CCOc1cc(F)ccc1F`, the CC50 [1] was > 500000 nM, the EC50 (dengue virus type 2) was 8500 nM and the “Ratio CC50/EC50” value [2] was >59. The EC50 [4] was 2000 nM and the “Ratio CC50/EC50” value [5] was >250.
